This is an account of results in ChEMBL document CHEMBL6134765, “Rapid identification of novel indolylarylsulfone derivatives as potent HIV-1 NNRTIs via miniaturized CuAAC click-chemistry-based combinatorial libraries” (RSC Med Chem, 2025).

The nature of series [1]: Selectivity index, ratio of CC50 for cytotoxicity against human MT4 cells to EC50 for antiviral activity against wild-type HIV-1 IIIB infected in human MT4 cells. Conditions: read-out: Ratio CC50/EC50. The format is toxicity, cell-based. A digest of the protocol:
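Selectivity index is calculated as CC50 (mock-infected MT-4, MTT) divided by EC50 (HIV-1 IIIB protection of MT-4, MTT).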

Series [2] relates to Human immunodeficiency virus 1. Nature of the series: Antiviral activity against HIV-1 harboring F227L/V106A double mutant infected in human MT4 cells assessed as inhibition of virus induced cytotoxicity incubated for 5 days by spectrophometry based MTT assay. The format is functional, organism-based. Conditions: Human immunodeficiency virus 1, MT4, 120 h. The method in brief: (§1)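 MT-4 cells (from Dr. N. Yamamoto, Yamaguchi University) infected with single-mutant (L100I, K103N, Y181C, Y188L, E138K) or double-mutant (F227L/V106A; RES056 = K103N/Y181C) HIV-1 strains. Protection against virus-induced cytotoxicity was read by the MTT method. EC50 is the concentration giving 50% protection of the cell cultures.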
(In general: Formazan colour is commonly taken as a measure of viable cells.)

The target in series [3] is Human immunodeficiency virus type 1 reverse transcriptase (Human immunodeficiency virus 1) (UniProt Q72547). Nature of the series: Inhibition of recombinant HIV-1 reverse transcriptase at 0.66 mM incubated for 1 hr by ELISA relative to control. A digest of the protocol:
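Each library compound was tested directly as the crude click mixture (diluted in DMSO to 2 mM per well) against HIV-1 RT at 0.66 mM, using an ELISA-based RT kit following the kit protocol. Blank controls held DMSO, TBTA, CuSO4·5H2O and sodium ascorbate. Inhibition is expressed as a percentage.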
(In general: ELISA stands for enzyme-linked immunosorbent assay.)

Series [4] concerns Human immunodeficiency virus 1. Nature of the series: Antiviral activity against HIV-1 harboring E138K mutant infected in human MT4 cells assessed as inhibition of virus induced cytotoxicity incubated for 5 days by spectrophometry based MTT assay. Format: functional, organism-based. The settings on record: Human immunodeficiency virus 1, MT4, 120 h. The method in brief: as §1

For series [5], the system named is Human immunodeficiency virus 1. The series is described as follows: Antiviral activity against HIV-1 harboring K103N mutant infected in human MT4 cells assessed as inhibition of virus induced cytotoxicity incubated for 5 days by spectrophometry based MTT assay. Conditions: Human immunodeficiency virus 1, MT4, 120 h. Format: functional, organism-based. A digest of the protocol: as §1

In series [6] the test system is Human immunodeficiency virus 1. The series is described as follows: Antiviral activity against HIV-1 harboring RES056 mutant infected in human MT4 cells assessed as inhibition of virus induced cytotoxicity incubated for 5 days by spectrophometry based MTT assay. Format: functional, organism-based. Conditions: Human immunodeficiency virus 1, MT4, 120 h. The method in brief:
as §1

Series [7] deals with Human immunodeficiency virus 1. Nature of the series: Antiviral activity against HIV-1 harboring L100I mutant infected in human MT4 cells assessed as inhibition of virus induced cytotoxicity incubated for 5 days by spectrophometry based MTT assay. Format: functional, organism-based. The settings on record: Human immunodeficiency virus 1, MT4, 120 h. The method in brief: as §1

Series [8] concerns Human immunodeficiency virus 1. Nature of the series: Antiviral activity against HIV-1 harboring Y181C mutant infected in human MT4 cells assessed as inhibition of virus induced cytotoxicity incubated for 5 days by spectrophometry based MTT assay. The format is functional, organism-based. Conditions: Human immunodeficiency virus 1, MT4, 120 h. The method in brief:
as §1

Series [9] in a line: Cytotoxicity against human MT4 cells assessed as reduction in cell viability incubated for 5 days by MTT assay. The format is toxicity, cell-based. Conditions: time 5 day. The method in brief: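 Mock-infected MT-4 cultures were read by MTT for cell viability. CC50 is the concentration that reduces viability by 50%.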
Series [10] has as its system Human immunodeficiency virus 2. The series is described as follows: Antiviral activity against HIV-2 ROD infected in human MT4 cells incubated for 5 days by spectrophotometry based MTT assay. The format is functional, organism-based. The settings on record: Human immunodeficiency virus 2, ROD, MT4, 120 h. A digest of the protocol: (§2)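 MTT protection assay in MT-4 cells infected with HIV-1 IIIB or HIV-2 ROD. EC50 is the compound concentration giving 50% protection of the cultures against virus-induced cytotoxicity.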

The test system of series [11] is Human immunodeficiency virus 1. The series is described as follows: Antiviral activity against HIV-1 harboring Y188L mutant infected in human MT4 cells assessed as inhibition of virus induced cytotoxicity incubated for 5 days by spectrophometry based MTT assay. The format is functional, organism-based. Conditions: Human immunodeficiency virus 1, MT4, 120 h. A digest of the protocol: as §1

For series [12], the system named is Human immunodeficiency virus 1. Nature of the series: Antiviral activity against wild-type HIV-1 IIIB infected in human MT4 cells incubated for 5 days by spectrophometry based MTT assay. The settings on record: Human immunodeficiency virus 1, IIIB, MT4, 120 h. Format: functional, organism-based. A digest of the protocol: as §2

Molecules are shown by their SMILES.

On to `Cc1cc(C)cc(S(=O)(=O)c2c(C(=O)NCc3cn(CC(=O)Nc4ccc(C(F)(F)F)cc4)nn3)[nH]c3ccc(Cl)cc23)c1`, for which the selectivity ratio in series [1] was found to be 148. Besides, the EC50 (commonly the concentration that produces a half-maximal response) in series [2] was more than 17000 nM; in series [4], 2220 nM; in [5] it was 1720 nM; in series [6] it was more than 17000 nM; in series [7] it was 590 nM; in series [8], more than 7410 nM. For the same compound, the results for the EC50 in [10], in [11] and in series [12] were more than 17000 nM, 400 nM and 110 nM, respectively. Moreover, the inhibition (usually the change of the read-out against control, counted positive when it falls) in series [3] was more than 85%. In addition, in series [9], the CC50 (as a rule, the concentration giving 50% cytotoxicity) at 120 h was 17000 nM.
Regarding `Cc1cc(C)cc(S(=O)(=O)c2c(C(=O)NCc3cn(CC(=O)Nc4ccc(Br)cc4)nn3)[nH]c3ccc(Cl)cc23)c1`, in series [1], the selectivity ratio is 231. In addition, the EC50 was 1870 nM in series [2]; 150 nM in series [4]; 1500 nM in [5]; more than 15800 nM in series [6]; 380 nM in series [7]; 540 nM in series [8]. Further, the EC50 in [10] is more than 15800 nM; in [11], 4080 nM; in series [12] it was 68 nM. Moreover, the inhibition in series [3] was more than 85%. Also, the cytotoxic concentration (CC50) at 120 h in [9] is 15800 nM.
On to `Cc1cc(C)cc(S(=O)(=O)c2c(C(=O)NCc3cn(CCCc4ccccc4)nn3)[nH]c3ccc(Cl)cc23)c1`, for which the selectivity ratio in series [1] was found to be 302. Also, the EC50 is 9700 nM in [2]; 1390 nM in series [4]; 3250 nM in [5]; more than 117000 nM in [6]; 1870 nM in series [7]; 2710 nM in series [8]. Also, the EC50 in series [10] is more than 117000 nM; in [11] it was more than 117000 nM; in [12], 390 nM. In addition, in series [3], the inhibition is more than 85%. In [9], the CC50 at 120 h worked out at 117000 nM.
Turning to `Cc1cc(C)cc(S(=O)(=O)c2c(C(=O)NCc3cn(Cc4cccc5ccccc45)nn3)[nH]c3ccc(Cl)cc23)c1`, in [1], the selectivity ratio was more than 3510. Also, the EC50 was determined as 1990 nM in [2]; 240 nM in series [4]; 700 nM in series [5]; 113000 nM in series [6]; 300 nM in [7]; 620 nM in series [8]. Besides, the values for the EC50 in series [10], in series [11] and in series [12] were more than 214000 nM, 25000 nM and 61 nM, respectively. For the same compound, the inhibition in series [3] was more than 85%. Moreover, the CC50 at 120 h in series [9] is more than 214000 nM.
As to `Cc1cc(C)cc(S(=O)(=O)c2c(C(=O)NCc3cn(CC(=O)Nc4ccc(F)cc4)nn3)[nH]c3ccc(Cl)cc23)c1`, the selectivity ratio in series [1] came to 188. In addition, the concentration giving a half-maximal response (EC50) in [2] was 5090 nM; in series [4], 560 nM; in series [5], 2780 nM; in series [6], more than 16200 nM; in series [7], 530 nM; in series [8] it was 1070 nM. Moreover, the EC50 in [10] was more than 16200 nM; in series [11] it was 14100 nM; in series [12] it was 87 nM. In series [3], the inhibition was more than 85%. Further, the CC50 at 120 h in series [9] stood at 16200 nM.
For the compound `COC(=O)Cn1cc(CNC(=O)c2[nH]c3ccc(Cl)cc3c2S(=O)(=O)c2cc(C)cc(C)c2)nn1`, the selectivity ratio in series [1] was determined as 143. Moreover, the EC50 in [2] was 1070 nM; in series [4] it was 170 nM; in series [5] it was 140 nM; in series [6] it was more than 6460 nM; in [7], 220 nM; in [8], 800 nM. Further, the EC50 in series [10] was more than 6460 nM; in series [11], 11700 nM; in [12], 45 nM. For the same compound, the inhibition in [3] is more than 85%. Also, in series [9], the CC50 at 120 h amounted to 6460 nM.
Take `Cc1cc(C)cc(S(=O)(=O)c2c(C(=O)NCc3cn(CSc4ccccc4)nn3)[nH]c3ccc(Cl)cc23)c1`: in [1], the selectivity ratio was more than 5510. Moreover, the EC50 in series [2] was 810 nM; in [4] it was 180 nM; in [5] it was 240 nM; in series [6] it was more than 221000 nM; in [7], 150 nM; in [8], 670 nM. Moreover, the EC50 in series [10] is more than 221000 nM; in [11], 15800 nM; in series [12] it was 40 nM. The inhibition in series [3] is more than 85%. The CC50 at 120 h in series [9] is more than 221000 nM.
In the case of `Cc1cc(C)cc(S(=O)(=O)c2c(C(=O)NCc3cn(Cc4ccccc4[N+](=O)[O-])nn3)[nH]c3ccc(Cl)cc23)c1`, the selectivity ratio in series [1] was more than 9120. The EC50 in [2] was 1560 nM; in series [4] it was 150 nM; in series [5], 510 nM; in series [6], more than 194000 nM; in [7] it was 150 nM; in series [8], 290 nM. Moreover, the EC50 in series [10] was more than 216000 nM; in series [11], 20800 nM; in [12], 24 nM. In series [3], the inhibition was more than 85%. Moreover, the CC50 at 120 h in [9] is more than 216000 nM.
